Laboratory results from article PMC9126795 (eBioMedicine, 2022).

How the values were obtained:
[1] = tested on: murine models of liver fibrosis; settings: due to hepatic stellate cell inactivation and macrophage migration; cited from earlier work
[2] = tested on: patients with HCV and HBV liver cirrhosis; assay: Serum ALB, PT and TBIL; assay type: in vivo, human; settings: 14 patients
[3] = tested on: patients with HCV and HBV liver cirrhosis; assay: FIB-4 index, post-hoc analysis; assay type: in vivo, human; settings: before and after administration
Method in brief: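 This post-hoc analysis covered HCV/HBV cirrhosis patients given 280 mg/m² of the test compound by 4 h IV infusion twice weekly for 12 weeks. FIB-4 index was calculated before and after administration.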

[4] = tested on: patients with HCV and HBV liver cirrhosis; assay: Serum fibrosis markers; assay type: in vivo, human; settings: before vs 12 weeks after PRI-724 administration
Method in brief: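 As an exploratory endpoint, serum hyaluronic acid and type IV collagen type S were measured before and 12 weeks after a course of 280 mg/m² test compound (4 h IV infusion, twice weekly, 12 weeks). Subjects were patients with HCV/HBV cirrhosis, and mean levels were compared.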

[5] = tested on: patients with HCV and HBV liver cirrhosis; assay: Collagen proportionate area; assay type: in vivo, human; settings: baseline vs 12 weeks after PRI-724 administration, 280 mg/m^2/4 h
[6] = tested on: patients with HCV and HBV liver cirrhosis; assay: Ishak; assay type: in vivo, human
Method in brief: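 Liver biopsies were taken at screening (baseline) and within 2 weeks of the final dose of 280 mg/m²/4 h IV twice weekly for 12 weeks. Three independent pathologists scored slides blinded, using Knodell scoring and Ishak-modified HAI for necroinflammation and fibrosis stage. Thirteen of 15 patients were evaluable; one was excluded for poor sample quality and one discontinued.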

[7] = tested on: patients with HCV and HBV liver cirrhosis; assay: Child-Pugh; assay type: in vivo, human; settings: 12 weeks after PRI-724 administration
Method in brief: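 Patients with HCV- or HBV-induced cirrhosis (Child–Pugh A or B) received the test compound at 280 mg/m² by 4 h IV infusion twice weekly for 12 weeks. Child–Pugh class and score were assessed at baseline and 12 weeks post-treatment. Fourteen patients were analysed, with one who discontinued excluded.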

[8] = tested on: patients with HCV and HBV liver cirrhosis; assay: Liver stiffness measure; assay type: in vivo, human; settings: 12 weeks
Method in brief: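 Liver stiffness was measured by FibroScan at baseline and 12 weeks post-treatment in cirrhosis patients. Dosing was 280 mg/m² test compound by 4 h IV infusion twice weekly for 12 weeks. Thirteen patients were analysed, and the change relative to baseline was computed, including the ≥10% decrease subset among Child–Pugh B patients.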

[9] = 280mg/m^2/4 h, 12 weeks, 13 patients

In the case of PRI-724, the Anti-fibrotic effect [1] is listed as “exhibits anti-fibrotic effects”, the “Serum ALB level” value [2] is listed as “improved from baseline at some time after PRI-724 administration” and the “Serum TBIL level” value [2] is listed as “improved from baseline at some time after PRI-724 administration”. For the same substance, the FIB-4 index [3] was “statistically significant decrease”, the “Serum M2BPGi, mean level” value [4] was “lower relative to baseline levels but not statistically significant” and the “Serum hyaluronic acid, mean level” value [4] was “no difference in mean levels”. For the same substance, the “Serum procollagen III peptide, mean level” value [4] was “lower relative to baseline levels but not statistically significant”, the “Serum type IV collagen type S, mean level” value [4] was “no difference in mean levels” and the “Collagen proportionate area of the whole liver tissue” value [5] was “no statistically significant change was observed”. For the same substance, the “Patients with change in Fibrosis score from baseline of 0” value [6, 9] was 6, the “Patients with change in Fibrosis score from baseline of 1” value [6, 9] was 3 and the “Patients with change in Fibrosis score from baseline of 2” value [6, 9] was 1. The “Patients with change in Fibrosis score from baseline of -1” value [6, 9] was 1, the “Patients with change in Fibrosis score from baseline of -2” value [6, 9] was 2 and the “Patients with change in Necroinflammatory score from baseline of 0” value [6, 9] was 5. The “Patients with change in Necroinflammatory score from baseline of 1” value [6, 9] was 2, the “Patients with change in Necroinflammatory score from baseline of 2” value [6, 9] was 2 and the “Patients with change in Necroinflammatory score from baseline of -1” value [6, 9] was 2. For the same substance, the “Patients with change in Necroinflammatory score from baseline of -2” value [6, 9] was 2, the Mean activity score ([6]; after 12-week PRI-724 administration) was “No change was observed” and the “Change of CP class in the seven patients with CP class B at baseline” value [7] was “two improved to class A, four remained unchanged, and one worsened”. For the same substance, the “Patients with CP class B whose LSM decreased by ≥10% relative to baseline” value [8] was “four of six patients”.
